According to PubChem BioAssay AID686939 (The Scripps Research Institute Molecular Screening Center, 2013):
The campaign covered roughly 3,500 compounds. About 1,400 (40%) were called active.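 How the source made its calls: active means activation above the solvent-only control well mean plus 3 SD, averaged across control plates (cut at about 5.2% in these data); inactive means the rest.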 The set was probably picked from earlier hits. Not all results are given here.

Assay: GAL4-VP16 luciferase reporter activation, counter-screen for SMARCA2 (BRM) activator project, cell-based, pG5luc, luminescence, high throughput (AID 686939)
Conditions: HEK293 GAL4-VP16 pG5luc reporter, at 9.1 µM, active compounds read high, scaled: DMSO wells 0%, SAHA wells 100%
Procedure, shortened: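 Material: 293 cells carrying GAL4-VP16 plus UAS-luciferase reporter / Amount: 2,500 transfected 293 cells per well / Times: 24 h exposure, 37 °C, 5% CO2, One-Glo 15 min RT / Measured by: One-Glo luciferase luminescence / Repeats: three replicates per compound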

Structure (SMILES) | activation
COc1ccc(S(=O)(=O)NC(C)C(=O)N2CCCCCC2)cc1 (stereo not given) | -0.22% (inactive)
Cc1cc(-c2n[nH]c(=S)n2/N=C/C(Br)=C/c2ccccc2)n[nH]1 | 4.37% (inactive)
COc1ccc(C(=O)Nc2ccc3c(c2)OCO3)cc1OC | 10.2% (active)
O=C(c1cc(-c2ccc(O)cc2)on1)N1CCOCC1 | 6.96% (active)
CN(C)C(=S)N=c1ssc(=S)n1Cc1ccco1 | 11.9% (active)
O=C(Cn1ncc(N2CCCC2)c(Br)c1=O)c1ccc(Cl)cc1 | 5.53% (active)
O=C(c1cc(-c2ccccc2O)on1)N1CCCC1 | 9.74% (active)
Cc1ccc(O)c(CNc2nc3ccccc3n2C)c1 | 1.49% (inactive)
CCOC(=O)c1c(C)[nH]c(C2=NNC(=NC(C)COC)SC2)c1C (stereo not given) | 8.27% (active)
CC(C)c1ccc(NC(=S)NC2CC3C=CC2C3)cc1 (stereo not given) | 8.15% (active)
CC(=O)Nc1cc(-c2ccc(N3CCN(C)CC3)cc2)cn2c(-c3ccc(F)cc3)cnc12 | 1.59% (inactive)
COc1ccc(Cn2c(C)c(C)c(C#N)c2NC(=O)Nc2ccc(F)cc2)cc1 | -0.19% (inactive)
COc1ccc2ccccc2c1CNCc1ccccn1 | 4.06% (inactive)
CCOC(=O)c1sc2nc(CSc3ccccc3)[nH]c(=O)c2c1C | 0.23% (inactive)
O=C(Nc1ccc2nccnc2c1)c1ccco1 | 6.58% (active)
O=[N+]([O-])c1ccc2c(c1)Nc1nc3ccccc3nc1N2 | 10.8% (active)
O=C(Nc1cccc([N+](=O)[O-])c1)N1CCc2ccccc2C1 | 4.55% (inactive)
Cc1c(NC(=O)CSc2cccc3cccnc23)c(=O)n(-c2ccccc2)n1C | -2.03% (inactive)
Cc1cc(C)c2nc3nc(C)cc(C)c3c(N)c2c1 | 3.96% (inactive)
COC(=O)C1C(=O)c2c([nH]c(C(=O)OCCSC)c2C)CC1C (stereo not given) | 11.8% (active)
Cc1ccc(F)c(NC(=O)CCc2ccccc2)c1 | 5.92% (active)
CCCCCCOC(=O)NCC(O)c1ccccc1 (stereo not given) | 9.46% (active)
Cc1ccc(C(=O)Nc2nc3ccc(Cl)cc3s2)o1 | 7.07% (active)
O=c1c2c(nc3n1CCCCC3)sc1c(O)cccc12 | 6.75% (active)
C=CC(=O)OCCOCCOCCOCCOC(=O)C=C | 3.33% (inactive)

Structure (SMILES) | activation
C=C1C(=O)[C@]23C[C@H]1CCC2[C@@]1(C)C(C[C@@H]3O)[C@](C)(C(=O)O)CC[C@@H]1O (stereo not given in full) | 1.65% (inactive)
Cc1ccc(-n2c(SCC(=O)N3CCC(C(=O)O)CC3)nc3ccccc3c2=O)cc1C | 4.53% (inactive)
Cc1ccc(Nc2nc(Cl)c(C=O)s2)cc1 | 3.07% (inactive)
Cc1ccsc1C(=O)N/N=C/c1ccc([N+](=O)[O-])cc1 | 14.2% (active)
CCc1cc2c(=O)c(-c3ccon3)c(N)oc2cc1OC | 5.65% (active)
CC(C)(C)C(=O)CSc1nc2ccccc2o1 | 5.87% (active)
Cn1c2ccc(F)cc2c2nnc(NN)nc21 | 0.75% (inactive)
Cc1ccc(-c2c(C)n([O-])c3c([n+]2=O)CCC3)cc1 | -0.96% (inactive)
CCCOc1ccc(-c2nc(N)n[nH]2)cc1 | 6.36% (active)
CCN(CC)C(=O)CSc1nnc(-c2cccc(OC)c2)o1 | 2.98% (inactive)
C/C(CC(=O)NC(C)(C)C)=N\NC(=O)c1ccco1 | 1.25% (inactive)
COc1cccc(OCCOc2cccc(/C=N/n3cnnc3)c2)c1 | 6.43% (active)
Cn1cccc1/C=N/NC(=O)c1ccc(OC(F)(F)C(F)F)cc1 | 3.99% (inactive)
CCOC(=O)C(C)n1cnc2c(nnn2-c2cccc(OC)c2)c1=O (stereo not given) | 4.04% (inactive)
CC(=O)c1cccc(-c2cnc3c(NC=O)cc(-c4ccc(N5CCN(C)CC5)cc4)cn23)c1 | 2.83% (inactive)
Cc1ccc(NC(=O)c2cnc(SCC(=O)NCC3CCCO3)n(C)c2=O)cc1 (stereo not given) | 3.55% (inactive)
CCN(CC)CCNC(=O)c1ccc(NC(=O)c2cc(-c3ccncc3)nc3ccccc23)cc1 | 1.61% (inactive)
Cc1cccc(CSc2ccc(-c3cccs3)nn2)c1 | 3.46% (inactive)
Cc1ccc(-c2nc3ccc(Cl)cn3c2Cc2ccccc2)cc1 | 5.49% (active)
Cn1c(-c2ccc(F)cc2)cc2onc(-c3ccccc3Cl)c2c1=O | 9.37% (active)
O=C1Cc2cc(S(=O)(=O)Nc3cccc(F)c3)ccc2N1 | 1.09% (inactive)
O=C1/C(=C\c2ccc([N+](=O)[O-])cc2)CS(=O)(=O)C/C1=C/c1ccc([N+](=O)[O-])cc1 | -4.02% (inactive)
COc1ccc(C(=O)NC2=NCCS2)c(OC)c1 | 12.2% (active)
COC(=O)c1ccc(NCc2cc(O)ccc2O)cc1 | 5.14% (active)
CC(C)(C)c1ccc(NC(=O)NCc2ccco2)cc1 | 0.6% (inactive)

Structure (SMILES) | activation
C1=C(CCNc2ncnc3c2cnn3-c2ccccc2)CCCC1 | 14.9% (active)
COc1c(O)cc2oc(-c3ccc(O)c(O)c3)cc(=O)c2c1O | 12.4% (active)
Cc1cc(O)c(NC(=O)c2ccc(C)c([N+](=O)[O-])c2)cc1C | 7.82% (active)
Cc1nc(N=C(N)N)nc2c(C)cccc12 | 0.25% (inactive)
CCN(CC)C(=O)c1sc2nc(-c3ccccc3)ccc2c1N | 11.2% (active)
CCc1c(C)c2ccc(OC3CCCCC3=O)cc2oc1=O (stereo not given) | 2.57% (inactive)
CN(C)C(CNC(=O)c1ccc(OCc2cn3ccccc3n2)cc1)c1ccco1 (stereo not given) | 3.42% (inactive)
O=C(O)c1cccc(N=NN2CCCCCC2)c1 | 13.9% (active)
COC(=O)c1ccc(/C=C2/C(=O)Oc3ccccc32)cc1 | -0.16% (inactive)
Cc1ccc(S(=O)(=O)NC(C)C(=O)NCc2ccc(Cl)cc2)cc1 (stereo not given) | -0.12% (inactive)
O=C(OCC(=O)c1cccs1)C1=COCCO1 | 7.73% (active)
Cc1ccc(S(=O)(=O)c2c[nH]c3ccc(Cl)cc3c2=O)cc1 | -0.72% (inactive)
COCn1c(COc2ccccc2)nc2ccccc21 | 3.98% (inactive)
Cc1ccnc(NC(=O)C2CCN(S(=O)(=O)c3c(C)c(C)cc(C)c3C)CC2)c1 | 1.57% (inactive)
O=C(C1CCC1)N1CCN(S(=O)(=O)c2ccc([N+](=O)[O-])cc2)CC1 | 0.6% (inactive)
Cc1ccccc1C1=N/C(=C/c2cccnc2)C(=O)O1 | 0.55% (inactive)
CCc1ccc[n+](-c2nc([O-])sc2C=O)c1 | 0.22% (inactive)
FC(F)(F)c1cccc(-c2nc3ccccc3n2C(c2ccccc2)c2nc3ccccc3[nH]2)c1 (stereo not given) | 4.89% (inactive)
Cc1ccc(-c2nc3ccc(Br)cn3c2Cc2ccccc2C(F)(F)F)cc1 | 7.09% (active)
Cc1cc(-n2cnc(-c3cn(C)nc3C)n2)no1 | 2.79% (inactive)
CC(C)C[C@H]1CNC(=O)C(=O)N1C[C@H]1CCCN1C[C@H](Cc1ccc(O)cc1)N1C[C@H](CC(C)C)N(CC2CCCCCC2)C(=O)C1=O | 0.47% (inactive)
CC1(C)CC(=O)C=C(NCCCNC2CCCCC2)C1 | -0.02% (inactive)
Cc1ccc(N/C=C/C(=O)c2ccccc2)cc1C | 6.49% (active)
Cn1sc(=O)c2cc(S(=O)(=O)NC3CC3)ccc21 | 1.24% (inactive)
O=C(CCCc1ccccc1)NCc1ccccc1 | 2.83% (inactive)
